According to ChEMBL document CHEMBL1127335, “Inhibitors of acyl-CoA: cholesterol O-acyl transferase (ACAT) as hypocholesterolemic agents. 6. The first water-soluble ACAT inhibitor with lipid-regulating activity” (J Med Chem, 1994):

How the values were obtained:
[1] = Partition coefficient was measured by the shake flask method at pH 7.4.; format: physicochemical; conditions: octanol/water
How it was run: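 Log P determined by shake-flask partitioning at pH 7.4.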

[2] = biological target: T1, Sterol O-acyltransferase 1 (Rattus norvegicus, UniProt O70536); experiment: Compound was evaluated for the Acyl coenzyme A:cholesterol acyltransferase inhibition using microsomes isolated from the livers of cholesterol fed rats; parameters: species or system Liver
T1 sequence (O70536 whole entry): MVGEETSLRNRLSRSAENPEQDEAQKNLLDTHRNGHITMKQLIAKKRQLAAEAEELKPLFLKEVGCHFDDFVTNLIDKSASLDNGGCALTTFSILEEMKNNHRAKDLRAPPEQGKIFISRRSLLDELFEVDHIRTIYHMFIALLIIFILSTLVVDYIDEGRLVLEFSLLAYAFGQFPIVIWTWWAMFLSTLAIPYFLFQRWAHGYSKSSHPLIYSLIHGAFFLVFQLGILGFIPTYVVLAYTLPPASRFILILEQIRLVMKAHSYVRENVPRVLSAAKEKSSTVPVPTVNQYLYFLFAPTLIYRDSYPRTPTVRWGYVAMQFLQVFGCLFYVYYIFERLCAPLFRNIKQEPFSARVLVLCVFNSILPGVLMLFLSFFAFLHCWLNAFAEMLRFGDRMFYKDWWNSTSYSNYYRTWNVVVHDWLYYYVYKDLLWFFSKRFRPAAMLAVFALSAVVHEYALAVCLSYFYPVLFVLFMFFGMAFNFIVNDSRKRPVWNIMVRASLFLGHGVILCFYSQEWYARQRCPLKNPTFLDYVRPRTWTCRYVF
How it was run: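 Liver microsomes prepared from cholesterol-fed rats used as ACAT source. IC50 determined from four drug concentrations per assay, in four separate assays, and reported as the mean.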

Caco-2 = experiment: Activity of compound in an intestine model using Caco-2 cells; format: functional, cell-based; conditions: Homo sapiens, Caco-2, Intestine
How it was run: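 CaCo-2 intestinal cells incubated with radiolabeled oleic acid in the presence of test agent; ACAT activity in intact cells read as oleate incorporation into cholesteryl esters, with triglyceride and phospholipid incorporation also followed up to 100 µM. IC50 averaged over three separate experiments.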

Rattus norvegicus [3] = experiment: […] activity in rats at a dose of 1 mg/kg of compound was determined; format: functional
How it was run: (§1)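 Acute model in rats: one dose given, then ad libitum overnight feeding of chow supplemented with peanut oil (5.5%), cholesterol (1.5%) and cholic acid (0.5%). Plasma cholesterol measured; n = 5/group; mean ± SEM; percent change relative to PCC-fed controls. ED50 is the dose that lowers plasma cholesterol by 50%.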

Rattus norvegicus [4] = experiment: […] activity in rats at a dose of 10 mg/kg was determined; format: functional; how it was run: as §1
Rattus norvegicus [5] = experiment: […] activity in rats at a dose of 3 mg/kg of compound was determined; format: functional; how it was run: as §1
Rattus norvegicus [6] = experiment: […] activity in rats at a dose of 30 mg/kg was determined; format: functional; how it was run: as §1
Rattus norvegicus [7] = experiment: Anti hypercholesterolemic activity in rats at a dose of 0.3 mg/kg of compound was determined; format: functional; how it was run: as §1
Rattus norvegicus [8] = organism: Rattus norvegicus; experiment: Dose required to lower the plasma cholesterol by 50% in rats was determined; format: functional; how it was run: as §1
Rattus norvegicus [9] = experiment: Chronic effect on preestablished dyslipidemia in rats for HDL-C at 0.3 mg/kg of compound was determined; format: functional
How it was run: (§2)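 Plasma total cholesterol measured; HDL-C separated by dextran sulfate precipitation of whole plasma, nonHDL-C derived. n = 5/group, mean ± SEM, % change versus PCC-fed controls; chow-fed controls included.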

Rattus norvegicus [10] = experiment: Chronic effect on preestablished dyslipidemia in rats for HDL-C at 10 […] of compound was determined; format: functional; how it was run: as §2
Rattus norvegicus [11] = experiment: Chronic effect on preestablished dyslipidemia in rats for HDL-C at 1 mg/kg of compound was determined; format: functional; how it was run: as §2
Rattus norvegicus [12] = experiment: Chronic effect on preestablished dyslipidemia in rats for HDL-C at 30 mg/kg of compound was determined; format: functional; how it was run: as §2
Rattus norvegicus [13] = experiment: Chronic effect on preestablished dyslipidemia in rats for HDL-C at 3 mg/kg of compound was determined; format: functional; how it was run: as §2
Rattus norvegicus [14] = experiment: Chronic effect on preestablished dyslipidemia in rats for nonHDL-C at 0.3 mg/kg of compound was determined; format: functional; how it was run: as §2
Rattus norvegicus [15] = experiment: Chronic effect on preestablished dyslipidemia in rats for nonHDL-C at 10 mg/kg of compound was determined; format: functional; how it was run: as §2
Rattus norvegicus [16] = experiment: Chronic effect on preestablished dyslipidemia in rats for nonHDL-C at 1 mg/kg of compound was determined; format: functional; how it was run: as §2
Rattus norvegicus [17] = experiment: Chronic effect on preestablished dyslipidemia in rats for nonHDL-C at 30 mg/kg of compound was determined; format: functional; how it was run: as §2
Rattus norvegicus [18] = experiment: Chronic effect on preestablished dyslipidemia in rats for nonHDL-C at 3 mg/kg of compound was determined; format: functional; how it was run: as §2
Rattus norvegicus [19] = experiment: Chronic effect on preestablished dyslipidemia in rats for total cholesterol at 0.3 mg/kg of compound was determined; format: functional; how it was run: as §2
Rattus norvegicus [20] = experiment: Chronic effect on preestablished dyslipidemia in rats for total cholesterol at 1 mg/kg of compound was determined; format: functional; how it was run: as §2
Rattus norvegicus [21] = experiment: Chronic effect on preestablished dyslipidemia in rats for total cholesterol at 10 mg/kg of compound was determined; format: functional; how it was run: as §2
Rattus norvegicus [22] = experiment: Chronic effect on preestablished dyslipidemia in rats for total cholesterol at 3 mg/kg of compound was determined; format: functional; how it was run: as §2
Rattus norvegicus [23] = experiment: Chronic effect on preestablished dyslipidemia in rats for total cholesterol at 30 mg/kg of compound was determined; format: functional; how it was run: as §2
[24] = biological target: T1, Sterol O-acyltransferase 1; experiment: Compound was evaluated for the Acyl coenzyme A:cholesterol acyltransferase inhibition using microsomes isolated from the livers of cholesterol fed rats.; parameters: species or system Liver
How it was run: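 Liver microsomes from cholesterol-fed rats served as the ACAT source. IC50 was determined in four separate assays, each using four drug concentrations, and averaged.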

Rattus norvegicus [25] = experiment: […] activity in rats at a dose of 10 mg/kg of compound was determined; format: functional; how it was run: as §1
Rattus norvegicus [26] = experiment: […] activity in rats at a dose of 100 mg/kg of compound was determined; format: functional; how it was run: as §1
Rattus norvegicus [27] = experiment: […] activity in rats at a dose of 30 mg/kg of compound was determined; format: functional; how it was run: as §1
Rattus norvegicus [28] = experiment: Chronic effect on preestablished dyslipidemia in rats for HDL-C at 100 mg/kg of compound was determined; format: functional; how it was run: as §2
Rattus norvegicus [29] = experiment: Chronic effect on preestablished dyslipidemia in rats for HDL-C at 10 mg/kg of compound was determined; format: functional; how it was run: as §2
Rattus norvegicus [30] = experiment: Chronic effect on preestablished dyslipidemia in rats for nonHDL-C at 100 mg/kg of compound was determined; format: functional; how it was run: as §2
Rattus norvegicus [31] = experiment: Chronic effect on preestablished dyslipidemia in rats for total cholesterol at 100 mg/kg of compound was determined; format: functional; how it was run: as §2

Compound	Activity (Rattus norvegicus [3])	Activity (Rattus norvegicus [5])	ED50 (Rattus norvegicus [8])	Effect (Rattus norvegicus [11])	Effect (Rattus norvegicus [12])	Effect (Rattus norvegicus [13])	Effect (Rattus norvegicus [15])	Effect (Rattus norvegicus [16])	Effect (Rattus norvegicus [17])	Effect (Rattus norvegicus [18])	Effect (Rattus norvegicus [20])	Effect (Rattus norvegicus [21])	Effect (Rattus norvegicus [22])	Effect (Rattus norvegicus [23])	other results
CC(C)c1cccc(C(C)C)c1OC(=O)[N-]S(=O)(=O)Oc1c(C(C)C)cccc1C(C)C.[Na+]	98	78	1.8 mg/kg	25 mg/dL	44 mg/dL	39 mg/dL	59 mg/dL	102 mg/dL	47 mg/dL	53 mg/dL	127 mg/dL	111 mg/dL	92 mg/dL	91 mg/dL	logD [1]: 2.98; IC50 [2]: 5300 nM; IC50 (Caco-2): 930 nM; Activity (Rattus norvegicus [4]): 56; Activity (Rattus norvegicus [6]): 50; Activity (Rattus norvegicus [7]): 142; Effect (Rattus norvegicus [9]): 11 mg/dL; Effect (Rattus norvegicus [10]): 52 mg/dL; Effect (Rattus norvegicus [14]): 192 mg/dL; Effect (Rattus norvegicus [19]): 204 mg/dL
CCCCCCCN(CCCCCSc1nc(-c2ccccc2)c(-c2ccccc2)[nH]1)C(=O)Nc1ccc(F)cc1F [LECIMIBIDE]	158	122	15.2 mg/kg	10 mg/dL	21 mg/dL	14 mg/dL	135 mg/dL	234 mg/dL	98 mg/dL	203 mg/dL	244 mg/dL	154 mg/dL	217 mg/dL	120 mg/dL	IC50 [24]: 18 nM; Activity (Rattus norvegicus [25]): 77; Activity (Rattus norvegicus [26]): 79; Activity (Rattus norvegicus [27]): 74; Effect (Rattus norvegicus [28]): 32 mg/dL; Effect (Rattus norvegicus [29]): 18 mg/dL; Effect (Rattus norvegicus [30]): 87 mg/dL; Effect (Rattus norvegicus [31]): 119 mg/dL
